Read-outs that look alike come from different tables or passages of the source.
Key:
[1] = molecular target: recombinant human DDAH1 (rhDDAH1) (Homo sapiens, UniProt O94760); test: Colorimetric microplate DDAH activity assay; format: biochemical
[2] = system: human microvascular endothelial cells; test: Intracellular ADMA in human endothelial cells; format: cell-based; conditions: 20 μM, 24 hours
Procedure, shortened: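 HMEC-1 microvascular endothelial cells in serum-free DMEM got test compound (20 μM final), a known DDAH1 inhibitor as control, or DMSO vehicle for 3 h. Medium was then switched to DMEM with 10% FBS, 4mM HEPES and penicillin/streptomycin (pH 7.6), 37°C/5% CO2, until 24 h. Cells were washed and lysed; protein measured by Coomassie; intracellular ADMA by ELISA. Duplicate experiments; unpaired t-test versus vehicle.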

[3] = molecular target: T1, rhDDAH1 (Homo sapiens, UniProt O94760); test: Reversibility study by inhibitor dilution; format: biochemical; conditions: DDAH 30 μM pre-incubated with inhibitor, serially diluted
Procedure, shortened: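 DDAH (30 μM, 100-fold above the enzymatic assay concentration) was pre-incubated with test compound at three concentrations, then diluted. Recovery of enzymatic activity was read by fluorometric DDAH assay, with a known DDAH1 inhibitor as control.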

[4] = system: human saphenous vein segments; test: NOx release from human saphenous vein segments; conditions: 24 hours; in the presence or absence of A23187 (0.5 μM); omeprazole 3–100 μM, L-257 100 μM
Procedure, shortened: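 Saphenous vein segments harvested during CABG surgery were rinsed in lactated Ringer's solution, cut into 0.5 cm pieces and held in endothelial cell medium. They were kept basal or stimulated with A23187 (0.5 μM) for 24 hours with test compound, a reference DDAH1 inhibitor or vehicle. Griess reaction measured total nitrite (NOx) in the conditioned medium. Duplicate experiments, mean ± SEM, one-way ANOVA with Bonferroni post-test versus vehicle.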

[5] = molecular target: DDAH (Homo sapiens, UniProt O94760); test: High throughput screen for DDAH inhibitors; format: biochemical; conditions: primary hits of the screen of about 130,000 small molecules
Procedure, shortened: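 Purified recombinant human DDAH1 was used in a DDAH activity assay to screen a library of about 130,000 small molecules. Activity was monitored by colorimetric and fluorometric assays. Hits were compounds inhibiting DDAH by more than 30%. Primary hits were then validated with orthogonal colorimetric and fluorimetric activity assays.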

[6] = Serum ADMA levels in mice in vivo; design: species or system mouse; conditions: C57BL/6J mice; 30 mg/kg/day subcutaneous; 5-week study period
[7] = single oral dose of 30 mg, cited from earlier work
[8] = molecular target: T1, rhDDAH1; test: Surface plasmon resonance enzyme-drug binding study; conditions: 12.5–100 μM; rhDDAH1 amine coupled to CM5 chip; pH 6.5
Procedure, shortened: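 rhDDAH1 was purified with HEPES elution (10mM HEPES in PBS) to avoid competing amines, then amine-coupled to a CM5 chip. Test compound from a DMSO stock, or DMSO vehicle, was diluted in 100mM Na2HPO4, pH 6.5. It was passed over the chip at 4 concentrations (serial dilution, 12.5–100 μM). Binding was followed in real time as sensorgram peaks, in duplicate experiments.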

[9] = system: HMVECs; test: Western blot of DDAH1 and DDAH2 expression in HMVECs; format: cell-based, human; conditions: 3–100 μM for 24 hours
[10] = system: primary human microvascular endothelial cells (HMVECs); test: Intracellular NOx in endothelial cells; format: cell-based; conditions: 24 hours; lysates, normalized to total protein
Procedure, shortened: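 Primary HMVECs were exposed to vehicle or various concentrations of test compound for 24 h, with a selective DDAH1 inhibitor as control. Total nitrite (NOx) in cell lysates was measured by Griess reaction and normalized to total protein. Values come from duplicate experiments.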

[11] = system: HMVECs; test: Western blot of eNOS and phospho-eNOS in HMVECs; format: cell-based, human; conditions: HMVEC lysate, normalized to β-actin
Procedure, shortened: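 Endothelial cell lysates (20 μg) from cells exposed to test compound or vehicle were analysed by Western blot for total eNOS and phospho-eNOS. VEGF (50 ng/mL) served as positive control for eNOS phosphorylation. Bands were normalized to β-actin.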

[12] = system: mouse thoracic aorta; test: Vascular reactivity of isolated mouse thoracic aorta ex vivo; conditions: aorta exposed for 24 hours
[13] = IC50, 8 point concentration range 0.78–100 μM, Mean ± SEM, triplicate

T1 sequence (O94760 whole entry): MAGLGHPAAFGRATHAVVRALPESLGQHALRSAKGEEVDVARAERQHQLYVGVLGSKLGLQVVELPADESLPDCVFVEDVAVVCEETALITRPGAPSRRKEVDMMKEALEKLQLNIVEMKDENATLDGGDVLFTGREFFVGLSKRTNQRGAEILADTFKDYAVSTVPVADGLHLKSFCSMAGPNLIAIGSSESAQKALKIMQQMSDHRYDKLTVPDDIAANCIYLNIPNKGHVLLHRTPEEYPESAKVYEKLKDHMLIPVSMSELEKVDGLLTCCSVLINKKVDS
Sequence of recombinant human DDAH1 (rhDDAH1) (O94760 whole entry): as above
Sequence of DDAH (O94760 whole entry): as above

Compound: COc1ccc2nc([S@@+]([O-])Cc3ncc(C)c(OC)c3C)[nH]c2c1 [Esomeprazole, esomeprazole]
- IC50 [1, 13]: 52 ± 5 µM
- increase of intracellular ADMA compared to vehicle control [2]: ~ 30%

Compound: COCCNC(N)=NCCC[C@H](N)C(=O)O [L-257]
- reversibility of inhibition of DDAH enzymatic activity upon dilution [3]: complete reversibility upon dilution
- effect on intracellular ADMA ([2]; control DDAH inhibitor): increased ADMA
- NOx released from isolated human saphenous veins [4]: significantly inhibited

Compound: Cc1c(OCC(F)(F)F)ccnc1C[S+]([O-])c1nc2ccccc2[nH]1 (stereo not shown) [Lansoprazole, lansoprazole]
- inhibition of DDAH in high throughput screen [5]: more than 30%
- increase of intracellular ADMA compared to vehicle control [2]: ~ 30%
- increase of serum ADMA compared to vehicle control [6]: about 20%
- Cmax ([7]; read-out: maximum plasma concentration (Cmax)): 2 to 6 µM
- time to maximum plasma concentration [7]: ≤ 3 h

Compound: COc1ccc2[nH]c([S+]([O-])Cc3ncc(C)c(OC)c3C)nc2c1 (stereo not shown) [Omeprazole, omeprazole]
- inhibition of DDAH in high throughput screen [5]: more than 30%
- IC50 [1, 13]: 58 ± 5 µM
- IC50 ([1]; IC50, IC50 value used to set the concentrations of the reversibility study): ~60 µM
- binding to DDAH (SPR sensorgram) [8]: direct interaction between the PPI and DDAH
- reversibility of inhibition of DDAH enzymatic activity upon dilution [3]: rapid and almost complete reversibility
- protein expression of DDAH1 and DDAH2 [9]: neither regulated the expression of DDAH1 nor that of DDAH2
- levels of nitrogen oxides (NOx) in cultured endothelial cells [10]: dose-dependently reduced
- expression of total eNOS and active eNOS (phospho-eNOS) [11]: downregulated
- NOx released from isolated human saphenous veins [4]: significantly inhibited
- contraction to phenylephrine (PE) [12]: enhanced the contraction to phenylephrine
- endothelium independent vasorelaxation to sodium nitroprusside [12]: did not effect
- relaxation to acetylcholine (ACh) [12]: blunted the relaxation to acetylcholine

Compound: COc1ccnc(C[S+]([O-])c2nc3ccc(OC(F)F)cc3[nH]2)c1OC (stereo not shown) [Pantoprazole, pantoprazole]
- inhibition of DDAH in high throughput screen [5]: more than 30%

Compound: COc1ccc2[nH]c([S+]([O-])Cc3ncc(C)c(OC)c3C)nc2n1 (stereo not shown) [Tenatoprazole, tenatoprazole]
- inhibition of DDAH in high throughput screen [5]: more than 30%
- IC50 [1]: 61 ± 1.5 µM

Source: paper PMC3838201 (Circulation, 2013)
